Reference: ChEMBL document CHEMBL5038641, “Development of PDE6D and CK1α Degraders through Chemical Derivatization of FPFT-2216” (J Med Chem, 2022)
The source made the active and inactive calls. No cut-off for these calls is given here.

How the values were obtained:
[1] = molecular target: Retinal rod rhodopsin-sensitive cGMP 3',5'-cyclic phosphodiesterase subunit delta (Homo sapiens) (UniProt O43924); test: Induction of PDE6D degradation in human CRBN-null MOLT4 cells at 8 to 200 nM incubated for 4 hrs by Immunoblotting analysis; format: cell-based; settings: MOLT-4, dose 8-200 nM
[2] = system: MIA PaCa-2; test: Antiproliferative activity against human MIA PaCa-2 cells assessed as reduction in cell viability measured after 3 days by Celltiter-Glo assay; format: functional, cell-based; settings: for Activity: time 3.0 day; for IC50: MIA PaCa-2, 72 h
Procedure, shortened: (§1)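 Cells grown per supplier recommendations with 10% FBS plus penicillin/streptomycin and mycoplasma-checked. 800 cells per well in 384-well format, dosed the next day at the indicated concentrations; depending on the agent, dosing was once or daily. Viability was read by CellTiter-Glo luminescence after three days of treatment, with a 20 min incubation before reading.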

[3] = system: AGS; test: Antiproliferative activity against human AGS cells assessed as reduction in cell viability measured after 3 days by Celltiter-Glo assay; format: functional, cell-based; settings: for Activity: time 3.0 day; for IC50: 72 h; procedure, shortened: as §1
[4] = system: NCI-H358; test: Antiproliferative activity against human NCI-H358 cells assessed as reduction in cell viability measured after 3 days by Celltiter-Glo assay; format: functional, cell-based; settings: for Activity: time 3.0 day; for IC50: NCI-H358, 72 h; procedure, shortened: as §1
[5] = system: PaTu 8988t; test: Antiproliferative activity against human PaTu 8988t cells assessed as reduction in cell viability measured after 3 days by Celltiter-Glo assay; format: functional, cell-based; settings: for Activity: time 3.0 day; for IC50: 72 h; procedure, shortened: as §1
[6] = molecular target: DNA-binding protein Ikaros (Homo sapiens) (UniProt Q13422); test: Induction of IKZF1 degradation in human CRBN-null MOLT4 cells at 8 to 200 nM incubated for 4 hrs by Immunoblotting analysis; format: cell-based; settings: MOLT-4, dose 8-200 nM
[7] = molecular target: T1, Protein cereblon/Retinal rod rhodopsin-sensitive cGMP 3',5'-cyclic phosphodiesterase subunit delta (Homo sapiens, UniProt O43924+Q96SW2); test: Protac activity at CRBN/PDE6D in human MOLT-4 cells assessed as induction of PDE6D degradation at 1 microM measured after 4 hrs by Immunoblotting analysis; format: cell-based
Procedure, shortened: (§2)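 MOLT4 cells treated for 4 h, either at a single 1 µM screening dose or across a concentration series. Lysates were made in RIPA with protease/phosphatase inhibitors, and 20 μg protein was resolved by SDS-PAGE and transferred to nitrocellulose. PDE6D, IKZF1, IKZF3 and CK1α were immunoblotted against β-actin and detected with IRDye secondaries.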
Target sequence in this assay (O43924 whole entry, looked up): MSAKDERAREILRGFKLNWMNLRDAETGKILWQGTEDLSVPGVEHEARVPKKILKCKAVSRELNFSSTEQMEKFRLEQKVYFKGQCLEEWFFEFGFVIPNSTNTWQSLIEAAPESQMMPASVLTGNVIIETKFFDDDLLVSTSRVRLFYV
Target sequence in this assay (Q96SW2 whole entry, looked up): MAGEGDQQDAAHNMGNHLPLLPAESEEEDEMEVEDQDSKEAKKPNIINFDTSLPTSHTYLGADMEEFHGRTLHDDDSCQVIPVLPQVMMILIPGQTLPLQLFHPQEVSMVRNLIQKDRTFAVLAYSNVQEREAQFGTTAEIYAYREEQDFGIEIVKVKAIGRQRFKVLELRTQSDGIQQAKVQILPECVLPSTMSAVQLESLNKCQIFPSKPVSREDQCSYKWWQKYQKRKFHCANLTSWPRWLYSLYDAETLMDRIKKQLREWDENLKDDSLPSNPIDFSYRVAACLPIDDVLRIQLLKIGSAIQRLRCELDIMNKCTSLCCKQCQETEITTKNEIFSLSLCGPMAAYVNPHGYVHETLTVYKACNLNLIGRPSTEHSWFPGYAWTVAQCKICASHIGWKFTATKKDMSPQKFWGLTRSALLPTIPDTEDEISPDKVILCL

[8] = molecular target: T2, Cereblon/Casein kinase I alpha (Homo sapiens) (UniProt P48729+Q96SW2); test: Protac activity at CRBN/CK1alpha in human MOLT-4 cells assessed as induction of CK1alpha degradation at 1 microM measured after 4 hrs by Immunoblotting analysis; format: cell-based; procedure, shortened: as §2
[9] = molecular target: T1, Protein cereblon/Retinal rod rhodopsin-sensitive cGMP 3',5'-cyclic phosphodiesterase subunit delta; test: Protac activity at CRBN/PDE6D in human MOLT-4 cells assessed as induction of PDE6D degradation measured after 4 hrs by Immunoblotting analysis; format: cell-based; procedure, shortened: as §2
[10] = molecular target: T1, Protein cereblon/Retinal rod rhodopsin-sensitive cGMP 3',5'-cyclic phosphodiesterase subunit delta; test: Protac activity at CRBN/PDE6D in human Jurkat cells assessed as induction of PDE6D degradation measured after 4 hrs by Immunoblotting analysis; format: cell-based
Procedure, shortened: (§3)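 Jurkat or MM.1S cells given the indicated concentrations, up to 1 µM, for 4 h. RIPA lysates (30 min on ice) with 20 μg protein per lane were separated by SDS-PAGE and transferred to nitrocellulose. Blots were probed for PDE6D, IKZF1 (1:1000), IKZF3 (1:1000) and CK1α, with β-actin control and IRDye fluorescent secondary detection.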

[11] = molecular target: T1, Protein cereblon/Retinal rod rhodopsin-sensitive cGMP 3',5'-cyclic phosphodiesterase subunit delta; test: Protac activity at CRBN/PDE6D in human MM1.S cells assessed as induction of PDE6D degradation measured after 4 hrs by Immunoblotting analysis; format: cell-based; procedure, shortened: as §3
[12] = molecular target: T3, Protein cereblon/Zinc finger protein Aiolos (Homo sapiens) (UniProt Q96SW2+Q9UKT9); test: Protac activity at CRBN/IKZF3 in human Jurkat cells assessed as induction of IKZF3 degradation measured after 4 hrs by Immunoblotting analysis; format: cell-based; procedure, shortened: as §3
[13] = molecular target: T4, Cereblon/Ikaros (Homo sapiens) (UniProt Q96SW2+Q13422); test: Protac activity at CRBN/IKZF1 in human MOLT-4 cells assessed as induction of IKZF1 degradation at 1 microM measured after 4 hrs by Immunoblotting analysis; format: cell-based; procedure, shortened: as §2
[14] = molecular target: T3, Protein cereblon/Zinc finger protein Aiolos (Homo sapiens); test: Protac activity at CRBN/IKZF3 in human MOLT-4 cells assessed as induction of IKZF3 degradation at 1 microM measured after 4 hrs by Immunoblotting analysis; format: cell-based; procedure, shortened: as §2
[15] = molecular target: T4, Cereblon/Ikaros (Homo sapiens); test: Protac activity at CRBN/IKZF1 in human MOLT-4 cells assessed as induction of IKZF1 degradation measured after 4 hrs by Immunoblotting analysis; format: cell-based; procedure, shortened: as §2
[16] = molecular target: T3, Protein cereblon/Zinc finger protein Aiolos (Homo sapiens); test: Protac activity at CRBN/IKZF3 in human MOLT-4 cells assessed as induction of IKZF3 degradation measured after 4 hrs by Immunoblotting analysis; format: cell-based; procedure, shortened: as §2
[17] = molecular target: T4, Cereblon/Ikaros (Homo sapiens); test: Protac activity at CRBN/IKZF1 in human Jurkat cells assessed as induction of IKZF1 degradation measured after 4 hrs by Immunoblotting analysis; format: cell-based; procedure, shortened: as §3
[18] = molecular target: T4, Cereblon/Ikaros (Homo sapiens); test: Protac activity at CRBN/IKZF1 in human MM1.S cells assessed as induction of IKZF1 degradation measured after 4 hrs by Immunoblotting analysis; format: cell-based; procedure, shortened: as §3
[19] = molecular target: T3, Protein cereblon/Zinc finger protein Aiolos (Homo sapiens); test: Protac activity at CRBN/IKZF3 in human MM1.S cells assessed as induction of IKZF3 degradation measured after 4 hrs by Immunoblotting analysis; format: cell-based; procedure, shortened: as §3
[20] = molecular target: T2, Cereblon/Casein kinase I alpha (Homo sapiens); test: Protac activity at CRBN/CK1alpha in human MM1.S cells assessed as induction of CK1alpha degradation at 40 nM measured after 4 hrs by Immunoblotting analysis; format: cell-based; procedure, shortened: as §3
[21] = molecular target: T4, Cereblon/Ikaros (Homo sapiens); test: Protac activity at CRBN/IKZF1 in human MOLT-4 cells assessed as induction of IKZF1 degradation at 250 nM measured after 4 hrs by proteome mass spectrometry
[22] = molecular target: T3, Protein cereblon/Zinc finger protein Aiolos (Homo sapiens); test: Protac activity at CRBN/IKZF3 in human MOLT-4 cells assessed as induction of IKZF3 degradation at 250 nM measured after 4 hrs by proteome mass spectrometry

T3 sequence (Q96SW2 whole entry, looked up): as above
T3 sequence (Q9UKT9 whole entry, looked up): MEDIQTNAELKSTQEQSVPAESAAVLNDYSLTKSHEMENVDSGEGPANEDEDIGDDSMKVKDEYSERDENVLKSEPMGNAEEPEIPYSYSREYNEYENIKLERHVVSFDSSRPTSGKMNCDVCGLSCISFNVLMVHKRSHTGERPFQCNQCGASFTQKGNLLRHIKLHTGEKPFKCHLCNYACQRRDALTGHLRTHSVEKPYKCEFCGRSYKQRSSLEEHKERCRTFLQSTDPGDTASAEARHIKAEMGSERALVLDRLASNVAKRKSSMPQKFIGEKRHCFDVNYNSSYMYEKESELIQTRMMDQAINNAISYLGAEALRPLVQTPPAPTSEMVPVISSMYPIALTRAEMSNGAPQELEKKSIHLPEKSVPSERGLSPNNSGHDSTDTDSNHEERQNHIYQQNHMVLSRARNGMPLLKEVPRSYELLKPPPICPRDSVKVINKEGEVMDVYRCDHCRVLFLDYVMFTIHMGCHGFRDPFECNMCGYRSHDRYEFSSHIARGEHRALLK
T2 sequence (P48729 2-337 limits assumed): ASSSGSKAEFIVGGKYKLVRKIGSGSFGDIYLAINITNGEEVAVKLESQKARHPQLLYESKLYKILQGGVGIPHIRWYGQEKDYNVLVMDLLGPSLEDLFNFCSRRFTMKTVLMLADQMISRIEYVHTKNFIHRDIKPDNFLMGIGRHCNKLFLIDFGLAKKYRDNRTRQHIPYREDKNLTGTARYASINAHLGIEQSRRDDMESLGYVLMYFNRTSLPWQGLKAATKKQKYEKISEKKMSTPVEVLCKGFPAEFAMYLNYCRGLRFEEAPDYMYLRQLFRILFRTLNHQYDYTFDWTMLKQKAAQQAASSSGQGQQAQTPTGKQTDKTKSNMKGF
T2 sequence (Q96SW2 whole entry partner): as the sequence (Q96SW2 whole entry, looked up) above
Sequence of DNA-binding protein Ikaros (Homo sapiens) (Q13422 whole entry): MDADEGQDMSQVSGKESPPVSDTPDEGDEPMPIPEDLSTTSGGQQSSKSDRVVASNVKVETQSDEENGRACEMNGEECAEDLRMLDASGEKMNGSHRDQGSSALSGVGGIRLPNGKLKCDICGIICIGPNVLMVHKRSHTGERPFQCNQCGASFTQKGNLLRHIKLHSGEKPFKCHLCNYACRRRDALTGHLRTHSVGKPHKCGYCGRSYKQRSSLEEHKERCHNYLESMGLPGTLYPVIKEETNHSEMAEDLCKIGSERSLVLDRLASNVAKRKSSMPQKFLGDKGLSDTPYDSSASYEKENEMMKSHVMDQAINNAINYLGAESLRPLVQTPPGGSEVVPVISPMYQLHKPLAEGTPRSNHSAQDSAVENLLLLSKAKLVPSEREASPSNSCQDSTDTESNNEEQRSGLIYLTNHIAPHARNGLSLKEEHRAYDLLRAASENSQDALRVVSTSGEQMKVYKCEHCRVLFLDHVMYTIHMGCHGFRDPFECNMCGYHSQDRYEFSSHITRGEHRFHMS
Sequence of Retinal rod rhodopsin-sensitive cGMP 3',5'-cyclic phosphodiesterase subunit delta (Homo sapiens) (O43924 whole entry): as the sequence (O43924 whole entry, looked up) above

| SMILES | Activity [2] | Activity [3] | Activity [4] | Activity [5] | Activity [7] | Activity [8] | Activity [13] | Activity [14] | also measured |
| --- | --- | --- | --- | --- | --- | --- | --- | --- | --- |
| COc1cscc1-c1cn(C2CCC(=O)NC2=O)nn1 (stereo unspecified) | inactive | inactive | inactive | inactive | – | – | – | – | Activity [1]: inactive; Activity [6]: inactive |
| CNc1nccc(CN([C@H]2CC[C@H](N)CC2)S(=O)(=O)c2ccc(S(=O)(=O)N(Cc3ccc(Cl)cc3)C3CCCC3)cc2)n1 | – | – | – | – | – | – | – | – | IC50 [2]: 507 nM; IC50 [3]: 1200 nM; IC50 [4]: 954 nM; IC50 [5]: 1200 nM |
| O=C1CCC(n2cc(-c3ccsc3)nn2)C(=O)N1 (stereo unspecified) | inactive | inactive | inactive | inactive | Active | Active | – | – | DC50 [9]: < 200 nM; DC50 [10]: < 200 nM; DC50 [11]: < 200 nM |
| CSc1cscc1-c1cn(C2CCC(=O)NC2=O)nn1 (stereo unspecified) | inactive | inactive | inactive | inactive | Active | inactive | inactive | inactive | Activity [12]: inactive; Activity [9]: Active; Activity [15]: inactive; Activity [16]: inactive; Activity [10]: Active; Activity [17]: inactive; Activity [11]: Active; Activity [18]: inactive; Activity [19]: inactive; Activity [20]: 50% |
| C=C(F)C(=O)N1CCN(c2nc(OC[C@@H]3CCCN3C)nc3c2CCN(c2cccc4cccc(Cl)c24)C3)C[C@@H]1CC#N [ADAGRASIB] | – | – | – | – | – | – | – | – | IC50 [2]: 4 nM; IC50 [3]: 1400 nM; IC50 [4]: 6 nM; IC50 [5]: 3000 nM |
| COc1c(-c2cn(C3CCC(=O)NC3=O)nn2)csc1C(=O)NC1CCCC1 (stereo unspecified) | – | – | – | – | inactive | 70% | inactive | inactive | – |
| COc1c(-c2cn(C3CCC(=O)NC3=O)nn2)csc1C(=O)N1CCCC1 (stereo unspecified) | – | – | – | – | inactive | 70% | inactive | inactive | Activity [21]: inactive; Activity [22]: inactive |
